Active and inactive are the calls of the source. The rule behind the calls is not given here. Bounds are passed on as bounds.

For orientation: IC50 means the concentration that gives 50% inhibition. As usually defined, the inhibition is the percentage by which the read-out fell short of the control.

One test concerns A-431. As to the kind of experiment: Cytotoxicity against human A431 cells after 72 hrs by MTT assay. In kind it is functional, cell-based. The settings on record: A-431, 72 h. Summed up: (§1)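 Cells seeded at 5000/well and left to attach overnight, then given fresh medium containing compound over […] and incubated 72 h. Viability read by MTT: 4 h contact, crystals dissolved in DMSO over 60 min of shaking, absorbance at 545 nm. Untreated wells served as controls; DMSO at most 0.3%. Two plates with at least five parallel wells each; IC50 from fitted dose–response curves.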
A general note: Formazan colour is commonly taken as a measure of viable cells.
In turn, `Oc1ccccc1-c1nc2cc(Cl)ccc2[nH]1` registered an IC50 of 6.16 µM.
Same read-out and setting: to `COc1cccc2c1C(=O)c1c(O)c3c(c(O)c1C2=O)C[C@@](O)(C(=O)CO)C[C@@H]3O[C@H]1C[C@H](N)[C@H](O)[C@H](C)O1` [DOXORUBICIN] belongs 0.19 µM; to `c1ccc(-c2nc3ccccc3[nH]2)c(OCCN2CCCC2)c1`, above 30 µM; to `Oc1ccccc1-c1nc2ccccc2[nH]1`, above 30 µM.

The subject of a further test is MCF7. As to the kind of experiment: Cytotoxicity against human MCF7 cells after 72 hrs by MTT assay. In kind it is functional, cell-based. Conditions: MCF7, 72 h. The method, boiled down: as §1
`Oc1ccccc1-c1nc2cc(Cl)ccc2[nH]1` displayed an IC50 of 6.94 µM.
Same read-out and setting: the result for `COc1cccc2c1C(=O)c1c(O)c3c(c(O)c1C2=O)C[C@@](O)(C(=O)CO)C[C@@H]3O[C@H]1C[C@H](N)[C@H](O)[C@H](C)O1` [DOXORUBICIN] reads 0.31 µM; that for `c1ccc(-c2nc3ccccc3[nH]2)c(OCCN2CCCC2)c1`, above 30 µM.
As to `Oc1ccccc1-c1nc2ccccc2[nH]1`, half-maximal inhibition (IC50) was put at 16 µM.

The species named for another test is Bos taurus. Put plainly: Inhibition of calf thymus DNA topoisomerase 1-mediated relaxation of supercoiled pBR322 plasmid DNA at 1 ug/ml by agarose gel electrophoresis.
Conditions: not given
Summed up:
(§2)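 Reaction contained 1 unit calf thymus topo I and supercoiled pBR322 in 35 mM Tris-HCl pH 8.0, 72 mM KCl, 5 mM MgCl2, 5 mM DTT, 5 mM spermidine and 0.1% BSA, with or without compound, at 37 °C. Products were run on 1% agarose in TBE at 5 V/cm, stained with ethidium bromide and photographed under UV. Supercoiled and relaxed bands were quantified from gel images.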
For the compound `Oc1ccccc1-c1nc2cc(Cl)ccc2[nH]1`, the inhibition worked out at 99%.
On to `Clc1ccc2[nH]c(-c3ccccc3OCCN3CCCC3)nc2c1`, for which the inhibition entry is “inactive”.
As to `CCN(CC)CCOc1ccccc1-c1nc2cc(Cl)ccc2[nH]1`, the inhibition result was “inactive”.
`c1ccc(-c2nc3ccccc3[nH]2)c(OCCN2CCCC2)c1`: the inhibition was 90.2%.
On the same count and under the same terms, the result for `c1ccc(-c2nc3ccccc3[nH]2)c(OCCN2CCOCC2)c1` reads “inactive”; that for `Oc1ccccc1-c1nc2ccccc2[nH]1`, 95.4%; that for `Clc1ccc2[nH]c(-c3ccccc3OCCN3CCOCC3)nc2c1`, “inactive”.
The same measure, in the same setting: to `Clc1ccc2[nH]c(-c3ccccc3OCCN3CCCCC3)nc2c1` belongs “inactive”; to `c1ccc(-c2nc3ccccc3[nH]2)c(OCCN2CCCCC2)c1`, “inactive”.

The species named for the next test is Bos taurus. As to the kind of experiment: Inhibition of calf thymus DNA topoisomerase 1-mediated relaxation of supercoiled pBR322 plasmid DNA by agarose gel electrophoresis.
Conditions: not given
The method, boiled down:
as §2
As to `Oc1ccccc1-c1nc2cc(Cl)ccc2[nH]1`, the inhibition result was “Dose-dependent effect”.
Same read-out and setting: the result for `Clc1ccc2[nH]c(-c3ccccc3OCCN3CCCC3)nc2c1` reads “Dose-dependent effect”; that for `CCN(CC)CCOc1ccccc1-c1nc2cc(Cl)ccc2[nH]1`, “Dose-dependent effect”; that for `c1ccc(-c2nc3ccccc3[nH]2)c(OCCN2CCCC2)c1`, “Dose-dependent effect”.
Consider `c1ccc(-c2nc3ccccc3[nH]2)c(OCCN2CCOCC2)c1`, for which the inhibition result was “Dose-dependent effect”.
Still for that read-out and setting: the result for `Oc1ccccc1-c1nc2ccccc2[nH]1` reads “Dose-dependent effect”; that for `Clc1ccc2[nH]c(-c3ccccc3OCCN3CCOCC3)nc2c1`, “Dose-dependent effect”; that for `Clc1ccc2[nH]c(-c3ccccc3OCCN3CCCCC3)nc2c1`, “Dose-dependent effect”.
Same read-out and setting: the result for `c1ccc(-c2nc3ccccc3[nH]2)c(OCCN2CCCCC2)c1` reads “Dose-dependent effect”.

The subject of a further test is HeLa. Put plainly: Cytotoxicity against human HeLa cells after 72 hrs by MTT assay. In kind it is functional, cell-based.
Conditions: not given
The method, boiled down: as §1
The compound `Oc1ccccc1-c1nc2cc(Cl)ccc2[nH]1` gave an IC50 of 6.04 µM.
Compound `COc1cccc2c1C(=O)c1c(O)c3c(c(O)c1C2=O)C[C@@](O)(C(=O)CO)C[C@@H]3O[C@H]1C[C@H](N)[C@H](O)[C@H](C)O1` [DOXORUBICIN] came in with an IC50 of 0.16 µM.
For the compound `c1ccc(-c2nc3ccccc3[nH]2)c(OCCN2CCCC2)c1`, the IC50 worked out at 19.8 µM.
Same read-out and setting: the result for `Oc1ccccc1-c1nc2ccccc2[nH]1` reads 26.4 µM.
